Assay results published in ChEMBL document CHEMBL4622832, “Synthesis, biological evaluation and molecular modeling study of 2-amino-3,5-disubstituted-pyrazines as Aurora kinases inhibitors” (Bioorg Med Chem, 2020).
Active and inactive are the calls of the source. No cut-off for these calls is given here.

What was measured:
LoVo = test: Antiproliferative activity against human LoVo cells assessed as cell growth inhibition after 72 hrs by MTT assay; format: functional, cell-based
Summary of the method: (§1)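 Cells seeded at 5 × 10^3 cells/well in medium with 10% FBS for 24 h at 37 °C, 5% CO2. Compounds diluted in culture medium to various concentrations, 72 h exposure. MTT (5 mg/mL stock in serum-free medium) for 4 h, formazan dissolved in DMSO, absorbance at 490 nm. IC50 from log plot of percent of control versus concentration; triplicate.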

HepG2 = test: Antiproliferative activity against human HepG2 cells assessed as cell growth inhibition after 72 hrs by MTT assay; format: functional, cell-based; conditions: HepG2, 72 h; summary of the method: as §1
HeLa [1] = test: Antiproliferative activity against human HeLa cells assessed as cell growth inhibition after 72 hrs by MTT assay; format: functional, cell-based; summary of the method: as §1
U-87 MG = test: Antiproliferative activity against human U87 cells assessed as cell growth inhibition after 72 hrs by MTT assay; format: functional, cell-based, U-87MG ATCC; summary of the method: as §1
Aurora kinase B [2] = target: T1, Aurora kinase B (Homo sapiens, UniProt Q96GD4); test: Inhibition of Aurora kinase B (unknown origin) incubated for 30 mins by Kinase Glo luminescent assay
Aurora kinase A = target: T2, Aurora kinase A (Homo sapiens, UniProt O14965); test: Inhibition of Aurora kinase A (unknown origin) incubated for 30 mins by Kinase Glo luminescent assay
T2 sequence (O14965 whole entry): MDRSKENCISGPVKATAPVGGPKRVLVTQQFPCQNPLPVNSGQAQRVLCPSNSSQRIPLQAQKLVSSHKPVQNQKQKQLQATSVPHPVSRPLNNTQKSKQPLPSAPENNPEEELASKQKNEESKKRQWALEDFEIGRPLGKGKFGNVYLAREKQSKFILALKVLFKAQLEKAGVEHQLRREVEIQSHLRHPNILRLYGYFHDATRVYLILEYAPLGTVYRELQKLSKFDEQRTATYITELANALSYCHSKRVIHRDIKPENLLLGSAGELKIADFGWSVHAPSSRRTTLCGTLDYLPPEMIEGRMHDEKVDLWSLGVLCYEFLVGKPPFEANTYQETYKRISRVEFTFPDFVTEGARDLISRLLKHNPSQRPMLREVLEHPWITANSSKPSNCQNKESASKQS

Aurora kinase B [3] = target: T1, Aurora kinase B; test: Inhibition of Aurora B in human B-NHL cells assessed as inhibition of histone H3 phosphorylation on Ser10 by immunoblotting analysis; format: cell-based
HeLa [4] = test: Induction of cell cycle arrest in human HeLa cells assessed as accumulation in G2/M phase at 10 uM after 24 hrs by propidium iodide staining-based flow cytometric analysis (reference value: 10.5%); format: functional
Aurora kinase B [5] = target: T1, Aurora kinase B; test: Inhibition of Aurora kinase B in human HeLa cells assessed as reduction in phosphorylation at Thr232 residue incubated for 24 hrs by western blot analysis; format: cell-based
Summary of the method: (§2)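 HeLa cells treated 24 h at 0, 1, 5 or 10 µM. Lysates quantified by BCA; 20–30 µg protein run on 12% SDS-PAGE, transferred to PVDF. Blocked 2 h in 5% milk/TBST. Primary antibodies (1:500–1:1000) overnight at 4 °C against p-Aurora A Thr288, p-Aurora B Thr232, total Aurora A/B, cyclin B1 and cdc2. Secondary at 1:5000–1:10,000; β-actin loading control.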

[6] = target: T3, Aurora kinase A (Homo sapiens) (UniProt O14965); test: Inhibition of Aurora kinase A in human HeLa cells assessed as reduction in phosphorylation at Thr288 residue incubated for 24 hrs by western blot analysis; format: cell-based; summary of the method: as §2
T3 sequence (whole entry): T2 sequence (O14965 whole entry)

HeLa [7] = test: Induction of cell cycle arrest in human HeLa cells assessed as accumulation in G2/M phase at 1 uM after 24 hrs by propidium iodide staining-based flow cytometric analysis (reference value: 10.5%); format: functional
HeLa [8] = test: Induction of cell cycle arrest in human HeLa cells assessed as accumulation in G2/M phase at 5 uM after 24 hrs by propidium iodide staining-based flow cytometric analysis (reference value: 10.5%); format: functional
HeLa [9] = test: Induction of cell cycle arrest in human HeLa cells assessed as decrease in cyclin B1 expression level at 1 to 10 uM incubated for 24 hrs by Western blot analysis; format: functional, cell-based; summary of the method: as §2
HeLa [10] = test: Induction of cell cycle arrest in human HeLa cells assessed as decrease in cdc2 expression level at 1 to 10 uM incubated for 24 hrs by Western blot analysis; format: functional, cell-based; summary of the method: as §2
HeLa [11] = test: Induction of cell cycle arrest in human HeLa cells assessed as accumulation in G2/M phase after 24 hrs by propidium iodide staining-based flow cytometric analysis; format: functional

T1 sequence (Q96GD4 whole entry): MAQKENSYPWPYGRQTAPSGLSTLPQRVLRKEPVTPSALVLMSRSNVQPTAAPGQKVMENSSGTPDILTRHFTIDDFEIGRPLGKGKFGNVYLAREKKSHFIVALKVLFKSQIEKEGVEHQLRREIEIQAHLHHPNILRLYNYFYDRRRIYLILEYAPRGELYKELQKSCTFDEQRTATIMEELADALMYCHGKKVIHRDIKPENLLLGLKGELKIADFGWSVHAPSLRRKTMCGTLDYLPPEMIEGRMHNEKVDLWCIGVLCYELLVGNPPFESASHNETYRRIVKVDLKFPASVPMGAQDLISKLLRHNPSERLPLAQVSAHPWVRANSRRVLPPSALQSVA

| SMILES | IC50 (LoVo) [µM] | IC50 (HepG2) [µM] | IC50 (HeLa [1]) [µM] | IC50 (U-87 MG) [µM] | IC50 (Aurora kinase B [2]) [µM] | IC50 (Aurora kinase A) [µM] | also measured |
| --- | --- | --- | --- | --- | --- | --- | --- |
| Cc1noc(C)c1-c1cnc(N)c(Oc2ccc(C(=O)NC3CCCCC3)cc2)n1 | 21.6 | 5.42 | 26.1 | 40.4 | 0.32 | 0.23 |  |
| Cn1cc(-c2cnc(N)c(Oc3ccc(C(=O)Nc4cccc(Cl)c4)cc3)n2)cn1 | 24.5 | 21.2 | 4.46 | 21.7 | 0.272 | 0.658 |  |
| Cc1noc(C)c1-c1cnc(N)c(Oc2ccc(C(=O)NC3CC3)cc2)n1 | > 100 | 43.2 | 17.8 | 43.3 |  |  |  |
| Cc1noc(C)c1-c1cnc(N)c(NCc2ccc(C(=O)Nc3ccc(Cl)cc3)cc2)n1 | > 100 | > 100 | > 100 | > 100 |  |  |  |
| Cc1noc(C)c1-c1cnc(N)c(Sc2ccc(C(=O)Nc3ccc(Cl)cc3)cc2)n1 | 49.2 | 45.2 | 38.4 | > 100 |  |  |  |
| Cc1noc(C)c1-c1cnc(N)c(Oc2ccc(C(=O)NC3CCCC3)cc2)n1 | 25.2 | 12.8 | 9.97 | 57.6 |  |  |  |
| O=C(Nc1c[nH]nc1-c1nc2ccc(CN3CCOCC3)cc2[nH]1)NC1CC1 [AT-9283] |  |  |  |  |  |  | IC50 (Aurora kinase B [3]): 0.03 µM |
| Cc1cc(Nc2cc(N3CCN(C)CC3)nc(Sc3ccc(NC(=O)C4CC4)cc3)n2)n[nH]1 [TOZASERTIB] | 13.6 | 12.8 | 9.5 | 14.5 |  |  | Activity (HeLa [4]): 36% |
| Cn1cc(-c2cnc(N)c(Oc3ccc(C(=O)Nc4ccc(Cl)cc4)cc3)n2)cn1 | 3.08 | 11.9 | 3.44 | 35.8 | 0.175 | 0.19 |  |
| Cn1cc(-c2cnc(N)c(Oc3ccc(C(=O)Nc4ncccc4Cl)cc3)n2)cn1 | 16.5 | 21.7 | 36.1 | 37.6 |  |  |  |
| Cc1noc(C)c1-c1cnc(N)c(Oc2ccc(C(=O)N3CCN(C)CC3)cc2)n1 | 7.69 | 17.6 | 8.03 | 21.5 | 0.189 | 0.143 |  |
| Cn1cc(-c2cnc(N)c(Sc3ccc(C(=O)Nc4ccc(Cl)cc4)cc3)n2)cn1 | > 100 | > 100 | 42.7 | > 100 |  |  |  |
| Cn1cc(-c2cnc(N)c(NCc3ccc(C(=O)Nc4ccc(Cl)cc4)cc3)n2)cn1 | 43.6 | 20.1 | 42.1 | > 100 |  |  |  |
| Cn1cc(-c2cnc(N)c(Oc3ccc(C(=O)Nc4ccccc4Cl)cc3)n2)cn1 | 41.4 | 66.9 | 73 | 44.8 |  |  |  |
| Cn1cc(-c2cnc(N)c(Oc3ccc(C(=O)Nc4ccccc4)cc3)n2)cn1 | 9.21 | 11.6 | 12.3 | 17.7 | 0.164 | 0.22 |  |
| Cc1noc(C)c1-c1cnc(N)c(Oc2ccc(C(=O)N3CCOCC3)cc2)n1 | 10.2 | 15.4 | 14.1 | 27.2 | 0.36 | 0.172 |  |
| Cn1cc(-c2cnc(N)c(Oc3ccc(C(=O)Nc4cc(Cl)ccn4)cc3)n2)cn1 | 26.6 | > 100 | 40.8 | 47.9 |  |  |  |
| Cn1cc(-c2cnc(N)c(Oc3ccc(C(=O)Nc4cccc(Cl)n4)cc3)n2)cn1 | 48.6 | 44.2 | 38.2 | 54.8 |  |  |  |

Continued, in another order:

| IC50 (LoVo) [µM] | IC50 (HepG2) [µM] | IC50 (HeLa [1]) [µM] | IC50 (U-87 MG) [µM] | IC50 (Aurora kinase B [2]) [µM] | IC50 (Aurora kinase A) [µM] | SMILES | also measured |
| --- | --- | --- | --- | --- | --- | --- | --- |
| 14.8 | 27.2 | 31.9 | 45.6 |  |  | Cc1noc(C)c1-c1cnc(N)c(Oc2ccc(C(=O)Nc3ncccc3Cl)cc2)n1 |  |
| 39.3 | 35.7 | 25.5 | 64.1 |  |  | Cc1noc(C)c1-c1cnc(N)c(Oc2ccc(C(=O)Nc3cccc(Cl)n3)cc2)n1 |  |
| > 100 | > 100 | 37.9 | 70.8 |  |  | Cc1noc(C)c1-c1cnc(N)c(Oc2ccc(C(=O)Nc3cc(Cl)ccn3)cc2)n1 |  |
| 17.5 | 6.88 | 32.1 | 47.8 |  |  | CCCNC(=O)c1ccc(Oc2nc(-c3c(C)noc3C)cnc2N)cc1 |  |
| 1.92 | 14.4 | 2.23 | 15.5 | 0.26 | 0.458 | Cc1noc(C)c1-c1cnc(N)c(Oc2ccc(C(=O)Nc3ccc(Cl)cc3)cc2)n1 |  |
| > 100 | > 100 | 81.3 | 60.5 |  |  | Cc1noc(C)c1-c1cnc(N)c(Oc2ccc(C(=O)Nc3ccccc3Cl)cc2)n1 |  |
| 6.16 | 24.2 | 21.5 | 22.2 |  |  | Cn1cc(-c2cnc(N)c(Oc3ccc(C(=O)Nc4ccc(Cl)cn4)cc3)n2)cn1 |  |
| 9.18 | 35.6 | 19.2 | 45.6 |  |  | Cc1noc(C)c1-c1cnc(N)c(Oc2ccc(C(=O)Nc3ccc(Cl)cn3)cc2)n1 |  |
| 5.74 | 11.8 | 10.5 | 26.6 | 0.538 | 0.22 | Cc1noc(C)c1-c1cnc(N)c(Oc2ccc(C(=O)Nc3ccccc3)cc2)n1 |  |
| 1.64 | 7.3 | 1.34 | 11.5 | 0.152 | 0.09 | Cc1noc(C)c1-c1cnc(N)c(Oc2ccc(C(=O)Nc3cccc(Cl)c3)cc2)n1 | inhibition (Aurora kinase B [5]): Dose-dependent effect; inhibition [6]: Dose-dependent effect; Activity (HeLa [7]): 21%; Activity (HeLa [8]): 30.1%; Activity (HeLa [4]): 34.9%; Activity (HeLa [9]): Active; Activity (HeLa [10]): Active; Activity (HeLa [11]): Dose-dependent effect |
